# Laboratory results published in article PMC5858514 (Theranostics, 2018).
# How the values were obtained:
# [1] = system: MDA-MB-231, OVCAR3, and U87MG cell lines; assay: Cell viability MTT assay, three tumor cell lines stated together; type: cell-based, human; settings: maximum / at the highest dose
# Summary of the method: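 MTT viability assay. Cells at 5 × 10^3 per well, kept at 37 °C, 5% CO2 with 10% FBS: MDA-MB-231 in L-15, OVCAR3 and 293T in DMEM, U87MG in MEM. Test compound from 3 pM to 1.6 nM for 24 h, six replicates. MTT (5 mg/mL stock) added for 4 h, medium replaced with DMSO, absorbance read at 490 nm.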
# U87MG cells = assay: Apoptosis study, Annexin V-FITC/PI flow cytometry; type: cell-based, human; settings: 24 h
# Summary of the method: (§1)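 Annexin V-FITC/PI apoptosis assay. Media: MDA-MB-231 in L-15, OVCAR3 in DMEM, U87MG in MEM; all with 10% FBS, 37 °C, 5% CO2. Cells in 6-well plates got 200 μL of 1 mg/mL test compound for 24 h, then two PBS (pH 7.4) washes. Binding buffer, propidium iodide and Annexin V-FITC were added before flow cytometry. Q2 was early apoptotic and Q4 late apoptotic; Q2+Q4 was taken as […].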
# OVCAR3 cells = assay: Apoptosis study, Annexin V-FITC/PI flow cytometry; type: cell-based, human; settings: OVCAR3, 24 h
# Summary of the method: as §1
# MDA-MB-231 cells = assay: Apoptosis study, Annexin V-FITC/PI flow cytometry; type: cell-based, human; settings: MDA-MB-231, 24 h
# Summary of the method: as §1
# MDA-MB-231 tumor = assay: In vivo antitumor activity; set-up: species or system mice; settings: three i.v. injections every other day, 6 mg/kg PTX equivalent
# Summary of the method: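 Female BALB/c nude mice were fed a folate-deficient diet for 6 days, then given MDA-MB-231 cells at the right axillary fossa. Treatment began at tumor volumes of 80–150 mm3, n = 5 per group, with a PBS (pH 7.4) control. Dosing was 6 mg/kg PTX equivalent by tail vein, three injections every other day. Tumor volume was measured every other day. Excised tumors were assayed for CD46 protein.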
# [2] = Toxicity in the therapy study: body weight and histopathology; type: in vivo, mice
# Summary of the method: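 Female nude mice bearing MDA-MB-231 tumors, n = 5 per group with a PBS (pH 7.4) control. They received 6 mg/kg PTX equivalent i.v. by tail vein, three doses every other day. Body weight was recorded every other day. Liver and kidneys were excised for pathology.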
smiles,measurement,setting,value
"CC(=O)O[C@H]1C(=O)[C@@]2(C)[C@H]([C@H](OC(=O)c3ccccc3)[C@]3(O)C[C@H](OC(=O)[C@H](O)[C@@H](NC(=O)c4ccccc4)c4ccccc4)C(C)=C1C3(C)C)[C@]1(OC(C)=O)CO[C@@H]1C[C@@H]2O [PTX, paclitaxel]",cell inhibition ratio,[1],63%
same,cells undergoing early apoptosis (Q2),U87MG cells,29.8%
same,late apoptotic cells (Q4),U87MG cells,3.1%
same,cells undergoing early apoptosis (Q2),OVCAR3 cells,21.8%
same,late apoptotic cells (Q4),OVCAR3 cells,2.5%
same,cells undergoing early apoptosis (Q2),MDA-MB-231 cells,33.8%
same,late apoptotic cells (Q4),MDA-MB-231 cells,1.3%
same,tumor volume inhibition,MDA-MB-231 tumor,41.04%
same,histopathological examination (H&E) of liver and kidneys / major organs,"[2]; after treatment, compared with control group",no distinct pathologic changes
same,body weight loss,"[2]; day 21 post initial treatment, 6 mg/kg i.v. x3",0.65 ± 0.02 g
same,change in body weight,"[2]; over the study period, 6 mg/kg PTX equivalent i.v. x3",significant decrease
